The target in assay [1] is T1, Penicillin-binding protein 2X (Streptococcus pneumoniae R6, UniProt P59676).
T1 sequence (P59676 whole entry): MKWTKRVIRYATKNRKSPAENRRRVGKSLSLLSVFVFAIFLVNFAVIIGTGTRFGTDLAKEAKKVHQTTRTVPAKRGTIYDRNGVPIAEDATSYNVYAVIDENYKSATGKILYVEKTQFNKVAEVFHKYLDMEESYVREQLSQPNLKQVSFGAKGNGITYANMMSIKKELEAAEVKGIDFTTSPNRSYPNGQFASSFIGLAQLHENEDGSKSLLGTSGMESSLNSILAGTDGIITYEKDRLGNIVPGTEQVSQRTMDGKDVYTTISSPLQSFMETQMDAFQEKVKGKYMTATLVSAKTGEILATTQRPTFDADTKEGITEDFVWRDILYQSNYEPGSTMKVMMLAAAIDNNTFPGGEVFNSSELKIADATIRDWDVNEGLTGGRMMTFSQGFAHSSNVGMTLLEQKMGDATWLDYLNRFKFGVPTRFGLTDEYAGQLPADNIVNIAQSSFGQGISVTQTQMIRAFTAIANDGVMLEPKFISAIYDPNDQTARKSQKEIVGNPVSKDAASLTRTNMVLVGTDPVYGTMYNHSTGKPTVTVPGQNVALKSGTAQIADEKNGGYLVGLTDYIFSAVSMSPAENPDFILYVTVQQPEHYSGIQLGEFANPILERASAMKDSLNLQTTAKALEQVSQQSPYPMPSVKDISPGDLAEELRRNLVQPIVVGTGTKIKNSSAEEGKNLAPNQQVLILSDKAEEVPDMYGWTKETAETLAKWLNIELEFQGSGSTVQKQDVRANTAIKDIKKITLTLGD
In words: (§1) Inhibition of penicillin-sensitive Streptococcus pneumoniae R6 PBP2X preincubated for 1 hr before addition of substrate (R)-[2-(benzoylamino)propionylsulfanyl]acetic acid. Put shortly:
(§2)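 Compounds taken from 100 mM DMF stocks (1% DMF final) and preincubated with 0.09 μM R6-PBP2x in 10 mM sodium phosphate pH 7.0 with 0.01 mg/mL BSA, 60 min, 25 °C. Spontaneous hydrolysis without enzyme measured. Triplicates. IC50 fitted from residual activity versus decreasing inhibitor concentration, with 0.01% Triton X-100.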

For assay [2], the target named is Penicillin-binding protein 2x (Streptococcus pneumoniae serotype 4 (strain ATCC BAA-334 / TIGR4), UniProt P14677). In words: (§3) Inhibition of penicillin-resistant Streptococcus pneumoniae 5204 PBP2X preincubated for 4 hrs before addition of substrate (R)-[2-(benzoylamino)propionylsulfanyl]acetic acid. Put shortly: (§4)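 0.6 μM 5204-PBP2x preincubated 4 h at 25 °C with inhibitor in 10 mM sodium phosphate pH 7.0, 70 mM D-alanine, 0.01 mg/mL BSA, 1% DMF, 0.01% Triton X-100. Assays were run in triplicate, and IC50 was fitted from residual activity versus decreasing inhibitor concentrations.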

In assay [3] the target is T2, Penicillin-binding protein 2x (Streptococcus pneumoniae serotype 4 (strain ATCC BAA-334 / TIGR4)) (UniProt P14677).
T2 sequence (whole entry): T1 sequence (P59676 whole entry) with M385T
In words: Inhibition of penicillin-resistant Streptococcus pneumoniae 5204 PBP2X. Put shortly:
as §4

The nature of assay [4]: Inhibition of Streptococcus pneumoniae PBP1B after 60 mins by SDS-PAGE. Put shortly:
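Test compounds incubated with 0.7 μM PBP1b in 10 mM sodium phosphate pH 7.0 for 60 min at 30 °C. Remaining active enzyme counter-labeled with 10 μM fluorescein-labeled ampicillin for 20 min. Reaction stopped, proteins separated by SDS-PAGE and read by fluorescence imaging with background subtracted.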

Assay [5] deals with T2, Penicillin-binding protein 2x (Streptococcus pneumoniae serotype 4 (strain ATCC BAA-334 / TIGR4)). The assay can be described thus: Inhibition of penicillin-resistant Streptococcus pneumoniae 5204 PBP2X assessed as residual activity at 100 uM preincubated for 1 hr before addition of substrate (R)-[2-(benzoylamino)propionylsulfanyl]acetic acid.
For assay [6], the target named is T3, Penicillin-binding protein 2X (Streptococcus pneumoniae R6) (UniProt P59676).
T3 sequence (whole entry): T1 sequence (P59676 whole entry)
Described as §1. The method, boiled down:
as §2

Assay [7] relates to Streptococcus pneumoniae. In words: Antibacterial activity against penicillin-resistant Streptococcus pneumoniae SP328. The format is functional.
In assay [8] the target is T2, Penicillin-binding protein 2x (Streptococcus pneumoniae serotype 4 (strain ATCC BAA-334 / TIGR4)). The assay is described as §3. The method, boiled down:
as §4

Assay [9] relates to Streptococcus pneumoniae. In words: Antibacterial activity against penicillin-resistant Streptococcus pneumoniae 5259. The format is functional.
Assay [10] concerns the target T2, Penicillin-binding protein 2x (Streptococcus pneumoniae serotype 4 (strain ATCC BAA-334 / TIGR4)). In words: Inhibition of penicillin-resistant Streptococcus pneumoniae 5204 PBP2X assessed as residual activity at 200 uM preincubated for 1 hr before addition of substrate (R)-[2-(benzoylamino)propionylsulfanyl]acetic acid.

Positions count from the first letter of the chain named. Values after ≈ are worked out from the molar mass of the structure shown. Active and inactive are the calls of the source. No cut-off for these calls is given here.

Chain of Penicillin-binding protein 2x (P14677 whole entry, looked up): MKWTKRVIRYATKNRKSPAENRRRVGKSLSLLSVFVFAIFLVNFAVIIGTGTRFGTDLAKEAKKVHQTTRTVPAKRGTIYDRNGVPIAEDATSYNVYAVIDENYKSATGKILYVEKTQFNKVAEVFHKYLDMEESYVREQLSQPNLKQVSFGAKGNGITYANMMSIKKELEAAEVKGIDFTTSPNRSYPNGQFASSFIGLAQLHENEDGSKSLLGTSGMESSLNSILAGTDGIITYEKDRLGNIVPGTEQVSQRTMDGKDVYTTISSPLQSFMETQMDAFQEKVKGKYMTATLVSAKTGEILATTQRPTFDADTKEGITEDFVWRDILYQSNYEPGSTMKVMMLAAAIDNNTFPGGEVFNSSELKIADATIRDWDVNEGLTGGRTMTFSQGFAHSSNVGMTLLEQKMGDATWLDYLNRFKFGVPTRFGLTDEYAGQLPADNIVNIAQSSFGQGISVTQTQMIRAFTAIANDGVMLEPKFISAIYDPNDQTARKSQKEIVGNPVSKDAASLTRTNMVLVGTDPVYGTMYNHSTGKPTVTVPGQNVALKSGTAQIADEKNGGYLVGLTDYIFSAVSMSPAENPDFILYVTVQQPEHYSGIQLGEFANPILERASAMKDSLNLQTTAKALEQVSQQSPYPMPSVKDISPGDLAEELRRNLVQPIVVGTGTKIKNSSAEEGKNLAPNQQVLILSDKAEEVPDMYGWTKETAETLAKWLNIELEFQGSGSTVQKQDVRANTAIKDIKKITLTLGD

Consider `Cc1cc(Cl)ccc1NC(=O)Nc1c(Oc2ccc(Cl)cc2)ccc(Cl)c1S(=O)(=O)O`, for which the 50% inhibitory concentration (IC50) (usually the concentration needed to halve the response being measured) in assay [1] is 336 µM; in assay [2] it was 71 µM; in assay [4] (read-out: IC50), 259 µM. For the same compound, the outcome in [3] was Active. In addition, in assay [5], the Activity amounted to 50%.

`O=C(Nc1cccc(C(F)(F)F)c1)Nc1c(Oc2ccc(Cl)c(Cl)c2)ccc(Cl)c1S(=O)(=O)O`: the figures for the concentration for half-maximal inhibition (IC50) in assay [1], in [2] and in assay [4] (read-out: IC50) were 255 µM, 72 µM and 88 µM, respectively. Moreover, in assay [3], the result was Active. Moreover, in [5], the Activity came out at 50%.

As to `CC1(C)S[C@@H]2[C@H](NC(=O)Cc3ccccc3)C(=O)N2[C@H]1C(=O)O` [PENICILLIN G], the result in assay [6] and in [8] was Active. The MIC (commonly the lowest concentration found to suppress growth) came to 4 µg/mL (≈ 12 µM) in assay [7] and 0.19 µg/mL (≈ 0.568 µM) in assay [9].

On to `Cc1ccc(Nc2nnc(CSc3ccc(Cl)cc3)s2)c(S(=O)(=O)O)c1`, for which the Activity in assay [10] was 54%. In addition, the IC50 in [1] was > 1000 µM; in [2] it was 219 µM; in assay [4], “Not Active”. Further, in assay [3], the result was Active.

Take `Nc1nc(/C(=N/O)C(=O)N[C@@H]2C(=O)N3C(C(=O)O)=C(/C=C4\CCN([C@@H]5CCNC5)C4=O)CS[C@H]23)ns1`: the outcome in [6] and in assay [8] was Active.
